Activity data for one compound are collected here from ChEMBL document CHEMBL4819088, “Synthesis and in vivo screening of isosteviol derivatives as new cardioprotective agents” (2021).

Test [1] relates to H9c2. Description: Cardioprotective activity against doxorubicin-induced rat H9c2 cells assessed as protection of cell damage measured after 48 hrs by CCK8 assay. The test is classed as functional, cell-based. The note with it: dose 0.5-12.5 µM. An outline of the steps: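 H9c2 cells grown in DMEM with 10% FBS and penicillin/streptomycin at 37 °C, 5% CO2, used at 70% confluence. Exposed to DOX (10 μM) with or without test compound (0.5–12.5 μM) for 48 h. CCK-8 (0.5 mg/mL) then added for 4 h to read viability.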

For test [2], the species on record is Danio rerio. Description: Cardioprotective activity against Zebrafish assessed as reduction in doxorubicin-induced increase in Cardiac troponin T mRNA level by qRT-PCR analysis. The test is classed as functional, organism-based. As to conditions: dose 20-40 µM. Put shortly:
(§1)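 Zebrafish embryos, either controls or exposed to doxorubicin with or without test compound. ANP and cTnT mRNA levels measured relative to control. Mean ± S.D., n = 4.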
In general terms: Quantitative PCR measures a nucleic acid by following its amplification.

For test [3], the species on record is Danio rerio. Description: Prevention of doxorubicin-induced Zebrafish mortality assessed as increase in survival rate incubated for 48 hrs by inverted fluorescence microscopy. It is filed as functional, organism-based. The note with it: dose 5-40 µM. An outline of the steps: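 Wild-type embryos, 24 hpf, 20 per well in 1 mL egg water, exposed to DOX (100 μM) with or without test compound (5, 15, 40 μM) for 48 h. Survival scored at 96 hpf by inverted fluorescence microscopy; no motion on touch, or loss of atrial and ventricular contractility, counted as dead. Mean ± S.D., n = 4.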

The species named for test [4] is Danio rerio. Description: Cardioprotective activity against Zebrafish assessed as reduction in doxorubicin-induced increase in natriuretic peptide mRNA level by qRT-PCR analysis. It is filed as functional, organism-based. As to conditions: dose 20-40 µM. An outline of the steps:
as §1

For test [5], the species on record is Danio rerio. Description: Prevention of doxorubicin-induced Zebrafish mortality assessed as survival rate at 40 uM incubated for 48 hrs by inverted fluorescence microscopy (reference value: 52%). It is filed as functional.
Test [6] relates to H9c2. Description: Cardioprotective activity against rat H9c2 cells assessed as inhibition of doxorubicin-induced ROS production preincubated for 48 hrs followed by loading with DCFDA dye for 40 mins by DCF-DA probe based fluorescence assay. The note with it: dose 1-10 µM. It is filed as functional, cell-based. An outline of the steps: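 H9c2 cells exposed for 48 h with or without test compound, then loaded with DCFH-DA (5 μM final, in DMEM) for 40 min at 37 °C. Cells washed three times with PBS; DCF fluorescence read by confocal microscopy as the ROS level. Mean ± S.D., n = 3.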

Test [7] is filed under the species Danio rerio. Description: Cardioprotective activity against doxorubicin-induced (cmlc2:GFP) transgenic Zebrafish assessed as protection of heart function loss measured after 48 hrs. It is filed as functional, organism-based. The note with it: dose 20-60 µM. Put shortly:
(§2)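 Tg(cmlc2:GFP) embryos, 24 hpf, 20 per well, exposed to DOX (80 μM) with or without test compound at its optimum concentration for 48 h. At 72 hpf, heart rate, fractional shortening, stroke volume and cardiac output were derived from fluorescence imaging of atrium and ventricle. Mean ± S.D., n = 4.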

For test [8], the species on record is Danio rerio. Description: Cardioprotective activity in (cmlc2:GFP) transgenic Zebrafish assessed as reduction in doxorubicin-induced cardiac impairment measured after 48 hrs. The test is classed as functional, organism-based. Put shortly:
as §2

Test [9] is filed under the species Danio rerio. Description: Cardioprotective activity in (cmlc2:GFP) transgenic Zebrafish assessed as prevention of doxorubicin-induced heart shape change measured after 48 hrs. It is filed as functional, organism-based.
The species named for test [10] is Danio rerio. Description: Cardioprotective activity against doxorubicin-induced (cmlc2:GFP) transgenic Zebrafish assessed as protection of heart measured after 48 hrs. As to conditions: dose 20-60 µM. The test is classed as functional, organism-based. An outline of the steps: as §2
Test [11] relates to H9c2. Description: Cardioprotective activity against rat H9c2 cells assessed as inhibition of doxorubicin-induced mitochondrial membrane potential loss incubated for 48 hrs by JC1 staining based confocal microscopy. The note with it: dose 1-10 µM.
Test [12] deals with Danio rerio. Description: Cardioprotective activity in (cmlc2:GFP) transgenic Zebrafish assessed as reduction in doxorubicin-induced cardiac edema measured after 48 hrs. It is filed as functional, organism-based.

As for `COc1ccc(C(=O)OC[C@@H]2C(=O)[C@@]3(C)CC[C@H]4[C@]5(C)CCC[C@@](C)(N)[C@H]5CC[C@@]24C3)c(OC)c1OC`, the Activity result in test [1] was “Dose-Dependent Effect”; in [2], “Dose-Dependent Effect”; in [3], “Dose-Dependent Effect”; in test [4] it was “Dose-Dependent Effect”; in test [5] it was 98%; in test [6], “Dose-Dependent Effect”. The Activity entry in test [7], in test [8], in test [9], in test [10], in test [11] and in [12] was “Dose-Dependent Effect” throughout.
